Compounds with a hit are over-represented: about 2.9% of the library has one in this group of screens.
SIRT5 inh: sirtuin-5 (human) deacylase inhibition; inhibition, % at 15 µM; Purified SirT5, succinyl-peptide AMC, trypsin-coupled fluorescence; hit rate 1.1% among 330,000; Q9NXA8; in the data active means inhibition above about 15%; inconclusive means no clear call, values can overlap the other calls
DENV2 CPE rescue: DENV2-induced cell death inhibition; DENV2-infected cells, cytopathic effect rescue, plate reader; CPE inhibition, % at 9.99 µM; hit rate 1.7% among 350,000; AID 651640; in the data active means CPE inhibition above about 20%, passing the limit was not always enough; inconclusive means no clear call, values can overlap the other calls; tested in BHK-21 cells
E-selectin induc: induces E-selectin expression in human endothelial cells; P16581; activation, % at 7.58 µM; HUVEC E-selectin immunofluorescence imaging; normalized: neutral wells 0, TNF-alpha wells 100; hit rate 0.37% among 260,000;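 active means mean E-selectin-positive cell signal at least 10% of the positive control, reached in at least 60% of replicates, without over 20% cell loss; inconclusive means no rule given, readout overlaps actives, possibly toxicity-flagged; inactive means the rest, including those meeting only one limit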
Target sequence (P16581 whole entry, looked up): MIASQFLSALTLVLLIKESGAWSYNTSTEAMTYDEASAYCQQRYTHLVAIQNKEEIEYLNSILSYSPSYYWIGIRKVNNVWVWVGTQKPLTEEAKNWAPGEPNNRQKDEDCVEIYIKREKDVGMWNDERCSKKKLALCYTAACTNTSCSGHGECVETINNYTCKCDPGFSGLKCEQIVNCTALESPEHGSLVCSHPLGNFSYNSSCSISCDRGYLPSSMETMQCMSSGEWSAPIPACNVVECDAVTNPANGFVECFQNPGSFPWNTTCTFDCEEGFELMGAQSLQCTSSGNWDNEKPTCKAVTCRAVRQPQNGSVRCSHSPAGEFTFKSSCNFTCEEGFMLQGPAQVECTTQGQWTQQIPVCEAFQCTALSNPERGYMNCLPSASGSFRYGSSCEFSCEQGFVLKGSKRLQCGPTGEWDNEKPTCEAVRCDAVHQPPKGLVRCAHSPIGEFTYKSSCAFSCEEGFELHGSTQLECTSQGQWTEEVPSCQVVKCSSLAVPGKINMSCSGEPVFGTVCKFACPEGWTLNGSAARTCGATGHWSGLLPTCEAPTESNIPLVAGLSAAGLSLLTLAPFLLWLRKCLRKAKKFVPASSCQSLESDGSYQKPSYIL
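Assay system: HUVEC primary endothelial cells. Input: 3,000 HUVEC seeded per well. Doses: one compound dose added by pin transfer. Read-out basis: % PE-positive cells. Benchmarks: TNF-alpha high, DMSO low. Detection: immunofluorescence imaging. Buffer or medium: EGM-2, gelatin.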
Large screens that a line does not name were inactive; ! = not active in a repeat.

CC(C)NC(=O)N1[C@H](CO)[C@@H](c2ccccc2)C12CN(C(=O)c1ccccn1)C2	none
C[C@H](CO)N1C[C@H](C)[C@H](CN(C)C(=O)CCCN(C)C)OCCCC[C@H](C)Oc2ccc(NC(=O)c3ccncc3)cc2C1=O	DENV2 CPE rescue inconclusive (no result: SIRT5 inh)
COCC(=O)N1CC2(CN(C(C)=O)C2)c2c([nH]c3cc(OC)ccc23)[C@@H]1CO	DENV2 CPE rescue 20.1 (no result: SIRT5 inh)
O=C(CN(C(=O)CNC(=O)c1cccs1)c1ccccc1F)NC1CCCCC1	none
Cc1ccc(S(=O)(=O)N(C)C[C@H]2OCCCC[C@@H](C)Oc3ccc(NC(=O)NC(C)C)cc3C(=O)N([C@@H](C)CO)C[C@H]2C)cc1	none
Cc1cccc(NC(=O)c2ccc3c(c2)CCN3S(C)(=O)=O)c1C	none (no result: E-selectin induc)
C[C@@H]1CN([C@H](C)CO)S(=O)(=O)c2ccc(C#CC3CCCC3)cc2O[C@H]1CN(C)C(=O)Nc1cc(F)ccc1F	SIRT5 inh 15
CCc1ccccc1NC(=S)NC1CC2CCC(C1)N2Cc1ccc(F)cc1 (centres undefined)	none (no result: DENV2 CPE rescue, E-selectin induc)
COc1ccc(NC(=O)N(C)C[C@H]2Oc3ccc(NC(=O)Cn4cnnn4)cc3CC(=O)N([C@H](C)CO)C[C@H]2C)cc1	none (no result: E-selectin induc)
O=C(C[C@@H]1C[C@@H]2c3cc(NC(=O)C4CCC4)ccc3O[C@@H]2[C@H](CO)O1)NCCN1CCCCC1	none
C[C@@H]1CN([C@H](C)CO)S(=O)(=O)c2ccc(C#CC3CCCC3)cc2O[C@H]1CN(C)C(=O)Cc1ccccc1	SIRT5 inh 17!
CCOc1ccccc1N1CCN(C(=O)CSc2ccc3c(c2)OCCO3)CC1	E-selectin induc 78.7
Cc1ccc(S(=O)(=O)Nc2cccc3c2O[C@@H](CN(C)S(=O)(=O)c2ccc(Cl)cc2)[C@@H](C)CN([C@@H](C)CO)C3=O)cc1	DENV2 CPE rescue 21
COc1cccc(CN2[C@@H](CO)[C@H](c3ccccc3)C23CN(C(=O)C2CCCC2)C3)c1	SIRT5 inh 26 (no result: E-selectin induc)
C[C@H]1CN([C@@H](C)CO)S(=O)(=O)c2ccc(/C=C/c3ccccc3)cc2O[C@@H]1CN(C)C(=O)Nc1cc(F)ccc1F	none (no result: SIRT5 inh, DENV2 CPE rescue)
CN(CCc1ccccn1)C(=O)CCC1CCCN(C(=O)c2ccc3c(c2)OCCO3)C1 (centres undefined)	none (no result: DENV2 CPE rescue)
CCC(=O)N1CC2(C1)[C@@H](c1ccccc1)[C@@H](CO)N2C(=O)c1cccnc1	DENV2 CPE rescue 29.2
CN(Cc1ccccc1)C(=O)c1ccc(NC(=O)Cc2cccc(NC(=O)C3CCN(C(=O)C4CCCCC4)CC3)c2)cc1	SIRT5 inh 16.1
C[C@H]1CN([C@@H](C)CO)C(=O)c2cccc(NS(=O)(=O)c3cn(C)cn3)c2O[C@H]1CN(C)Cc1ccc(Oc2ccccc2)cc1	SIRT5 inh 29.3
CC1(C)CC(=O)C2=C(C1)Nc1ccccc1NC2c1ccccc1F (centres undefined)	none
Cc1c(N=Nc2ccc(O)cc2)c(=O)n(-c2ccccc2)n1C	none
Cc1c(C=O)c(=O)n(-c2ccccc2)n1C	none (no result: E-selectin induc)
C[C@@H]1CN([C@H](C)CO)C(=O)Cc2cc(NC(=O)Nc3ccc(C(F)(F)F)cc3)ccc2O[C@@H]1CN(C)Cc1ccccc1	none
C[C@H]1CN([C@@H](C)CO)C(=O)c2cc(C3=CCCCC3)cnc2O[C@@H]1CN(C)C(=O)c1cccc(F)c1	none
O=C(CSc1ccc2c(c1)OCCO2)N1CCN(c2ccccc2O)CC1	none (no result: E-selectin induc)
C[C@@H]1CN([C@@H](C)CO)C(=O)c2cc(NS(=O)(=O)c3cccs3)ccc2O[C@H]1CN(C)S(=O)(=O)c1cn(C)cn1	none
O=c1cc(CSc2nnc(-c3ccccc3)o2)c2ccccc2[nH]1	DENV2 CPE rescue 76.4 (no result: SIRT5 inh, E-selectin induc)
COc1ccc(S(=O)(=O)Nc2ccc3c(c2)CC(=O)N([C@H](C)CO)C[C@H](C)[C@H](CN(C)Cc2ccc(Cl)c(Cl)c2)O3)cc1	DENV2 CPE rescue inconclusive
COc1ccc2c3c([nH]c2c1)[C@@H](CO)N(C(=O)Nc1c(C)noc1C)CC31CCN(CC2CC2)CC1	none
CC(C)CC1C(=O)N(Cc2cn(CC3CCCCC3)nn2)CCS(=O)(=O)N1Cc1ccc(-c2ccc(Cl)c(Cl)c2)cc1 (centres undefined)	SIRT5 inh 19.1
Cc1cc(C(=O)NNC(=O)c2ccc(Cl)cc2Cl)c(C)o1	none
Cc1ccc(S(=O)(=O)N2CCN(C3CC(=O)N(c4ccc(F)cc4)C3=O)CC2)cc1C (centres undefined)	none
CCCNC(=O)c1onc(CSc2nc3ccccc3[nH]2)c1C(=O)NCCC	none (no result: SIRT5 inh)
COc1ccc(CN(C)C[C@H]2OCCCC[C@@H](C)Oc3ccc(NS(=O)(=O)c4ccc(Cl)cc4)cc3C(=O)N([C@@H](C)CO)C[C@@H]2C)cc1	DENV2 CPE rescue inconclusive (no result: E-selectin induc)
COc1ccc(CN2C(=O)C(CC(C)C)Nc3ncnc(N4CCN(c5ccccn5)CC4)c32)cc1 (centres undefined)	DENV2 CPE rescue inconclusive
C/C=C/c1ccc2c(c1)O[C@@H](CN(C)C(=O)Nc1ccccc1)[C@@H](C)CN([C@H](C)CO)S2(=O)=O	none
CCOc1ccc(N(CC(=O)NC2CCCC2)S(=O)(=O)c2c(C)[nH]c(=O)[nH]c2=O)cc1	DENV2 CPE rescue 54
C[C@H](CO)N1C[C@H](C)[C@@H](CN(C)C(=O)Nc2ccccc2)Oc2c(NS(=O)(=O)c3cccs3)cccc2C1=O	SIRT5 inh 24
CC1CCCN(C(=O)NC(=O)c2ccc(Cl)cc2)C1 (centres undefined)	none
O=C(c1cc(-c2cccc(O)c2)on1)N1CCN(C(c2ccccc2)c2ccccc2)CC1	none (no result: SIRT5 inh, E-selectin induc)
O=C(CCC(=O)c1ccc(-c2ccccc2)cc1)Nc1cccnc1	DENV2 CPE rescue inconclusive
COC(=O)C1CCN(CC(=O)N(C)c2c(N)n(Cc3ccccc3)c(=O)[nH]c2=O)CC1	none (no result: E-selectin induc)
CCCNC(=O)C[C@H]1CC[C@H]2[C@@H](COC[C@@H](O)CN2C(=O)Nc2ccccc2OC)O1	DENV2 CPE rescue 44
COc1ccc2c3c([nH]c2c1)[C@@H](CO)N(C(=O)Nc1ccc(F)cc1)CC31CN(CC2CCOCC2)C1	none
C[C@H](CO)N1C[C@H](C)[C@H](CN(C)C(=O)Nc2cccc3ccccc23)Oc2c(NC(=O)c3ccncc3)cccc2C1=O	none
O=C(Nc1cccc(F)c1)N1CC(=O)N2[C@H](CO)[C@@H](c3ccc(Br)cc3)[C@@H]2C1	none
CC1CC2C(C(O)CC3(C)C2CCC3(O)C(=O)CO)C2(C)C=CC(=O)C=C12 (centres undefined)	SIRT5 inh 35
COCC(=O)N1CCCCN2[C@H](C1)[C@H](c1ccc(C#Cc3ccccc3)cc1)[C@@H]2CO	DENV2 CPE rescue 40
COc1ccc(/C(C)=N/Nc2cccc(C(=O)O)c2)cc1OC	none
O=C(CCNS(=O)(=O)c1ccccc1C(F)(F)F)N1CCCCCCC1	none
C[C@H](CO)N1C[C@H](C)[C@H](CN(C)C)Oc2cc(C#CCC3CCCC3)ccc2S1(=O)=O	none
C[C@@H]1CN([C@@H](C)CO)C(=O)c2cc(NC(=O)c3ccncc3)ccc2O[C@@H](C)CCCCO[C@H]1CN(C)C(=O)Nc1ccc(C(F)(F)F)cc1	none
O=C(NNC(=S)Nc1cccc(Cl)c1)c1ccccc1	none
Cc1c(N(C)C)c(=O)n(-c2ccccc2)n1C	DENV2 CPE rescue 51.1 (no result: SIRT5 inh, E-selectin induc)
O=C(NNC(=O)c1ccccc1Br)c1ccc2nc[nH]c2c1	none
CC(C)C#Cc1ccc2c(c1)O[C@H](CN(C)Cc1ccccc1)[C@H](C)CN([C@H](C)CO)S2(=O)=O	SIRT5 inh 16.2
COCC(=O)N1CCCCN2[C@H](CO)[C@@H](c3ccc(C#Cc4ccc(OC)cc4)cc3)[C@@H]2C1	none
C[C@H](CO)N1C[C@H](C)[C@H](CN(C)Cc2ccc3c(c2)OCO3)Oc2ccc(NC(=O)Cn3cnnn3)cc2C1=O	E-selectin induc 39
CCOC(=O)c1ccc(NC(=O)C2CC3CCC2C3)cc1 (centres undefined)	none (no result: E-selectin induc)
Cc1onc(-c2ccccc2)c1C(=O)NN=Cc1cc(Cl)cc(Cl)c1O	none (no result: SIRT5 inh)
CCCc1nnc(NC(=O)CCC(=O)NC2CCCC2)s1	none (no result: E-selectin induc)
CO[C@@H]1CN(C)C(=O)c2cc(NC(C)=O)ccc2OC[C@H](C)N(C(=O)C2CC2)C[C@@H]1C	none
O=C(COc1ccccc1[N+](=O)[O-])OCC(=O)c1ccc(Br)s1	none (no result: SIRT5 inh)

Source: PubChem
